How the values were obtained:
Type in all cases: functional
MCF7 [1] = assay: Induction of cell cycle arrest in human MCF7 cells assessed as fold increase in apoptotic cells at sub-G1 phase at IC50 concentration incubated for 24 hrs by PI/RNase staining based flow cytometric analysis relative to control
Outline: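 Cells were washed in ice-cold PBS, fixed in ice-cold 70% ethanol, treated with 100 µg/mL RNase and stained with 40 µg/mL PI. DNA content was read by flow cytometry, with sub-G1 compared against control.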

MCF7 [2] = assay: Induction of apoptosis in human MCF7 cells assessed as early apoptotic cells by Annexin V-FITC/propidium iodide staining based flow cytometric analysis (reference value: 0.47 %)
MDA-MB-468 [3] = assay: Potency index, ratio of staurosporine IC50 to compound IC50 for antiproliferative activity against human MDA-MB-468 cells measured after 48 hrs under normoxic condition by MTT assay
MDA-MB-468 [4] = assay: Potency index, ratio of staurosporine IC50 to compound IC50 for antiproliferative activity against human MDA-MB-468 cells measured after 48 hrs under CoCl2-induced hypoxic condition by MTT assay

Row | Structure (SMILES) | fold change (FC) (MCF7 [1]) | Activity (MCF7 [2]) | Ratio IC50 (MDA-MB-468 [3]) | Ratio IC50 (MDA-MB-468 [4])
1 | N#Cc1c(-c2ccc(Cl)cc2)nc2c(/N=N/c3ccc(S(N)(=O)=O)cc3)c(N)nn2c1N | 8 | 5.88% | – | –
2 | Cc1ccc(-c2nc3c(/N=N/c4ccc(S(N)(=O)=O)cc4)c(N)nn3c(N)c2C#N)cc1 | – | – | 3.1 | 2.1
3 | N#Cc1c(-c2ccc(F)cc2)nc2c(/N=N/c3ccc(S(N)(=O)=O)cc3)c(N)nn2c1N | 11 | 6.58% | – | –

Source: ChEMBL document CHEMBL4680175, “Sulfonamide-based ring-fused analogues for CAN508 as novel carbonic anhydrase inhibitors endowed with antitumor activity: Design, synthesis, and in vitro biological evaluation” (Eur J Med Chem, 2020)
